The values that follow come from ChEMBL document CHEMBL3856239, “Synthesis and Antiobesity Properties of 6-(4-Chlorophenyl)-3-(4-((3,3-difluoro-1-hydroxycyclobutyl)methoxy)-3-methoxyphenyl)thieno[3,2-d]pyrimidin-4(3H)-one (BMS-814580): A Highly Efficacious Melanin Concentrating Hormone Receptor 1 (MCHR1) Inhibitor” (J Med Chem, 2016).

A short description of data set [1]: AUC in dog at 1 mg/kg, iv. The class given is ADME, organism-based, Canis lupus familiaris. The following applies: in vivo. In short, it runs like this: (§1)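 Rats, dogs and cynomolgus monkeys, n = 3: parent 1 mg/kg i.v. in PEG400:DMAC:water (70:5:25), or phosphate prodrug 10 mg/kg oral in Methocel:Tween80:water (0.5:0.1:99.4); plasma parent compound, Cmax, Tmax, AUC0-∞, half-life, clearance, Vss and bioavailability derived.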

The nature of data set [2]: Half life in rat at 1 mg/kg, iv. The class given is ADME, organism-based. The following applies: in vivo. A digest of the protocol:
as §1

For data set [3], the target named is T1, Cytochrome P450 2C8 (Homo sapiens, UniProt P10632).
T1 sequence (P10632 whole entry): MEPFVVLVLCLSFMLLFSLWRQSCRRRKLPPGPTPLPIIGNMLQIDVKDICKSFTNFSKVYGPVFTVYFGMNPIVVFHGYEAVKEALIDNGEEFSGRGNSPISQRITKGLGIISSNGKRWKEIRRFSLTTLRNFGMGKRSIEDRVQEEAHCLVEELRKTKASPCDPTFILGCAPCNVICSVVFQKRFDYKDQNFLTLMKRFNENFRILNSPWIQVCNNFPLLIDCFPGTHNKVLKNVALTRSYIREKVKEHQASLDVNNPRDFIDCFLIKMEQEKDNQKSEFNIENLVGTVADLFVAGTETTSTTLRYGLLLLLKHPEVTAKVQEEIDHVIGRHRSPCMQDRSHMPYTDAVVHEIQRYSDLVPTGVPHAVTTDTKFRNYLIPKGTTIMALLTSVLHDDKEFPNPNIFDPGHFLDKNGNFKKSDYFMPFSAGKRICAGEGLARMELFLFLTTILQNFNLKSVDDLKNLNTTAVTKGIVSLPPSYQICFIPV
The data set is described as follows: Inhibition of CYP2C8 (unknown origin). The class given is ADME. In short, it runs like this:
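CYP1A2, 2C8, 2C9, 2C19, 2D6 and 3A4 tested for inhibition, with 40 µM as the top tested limit.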

For data set [4], the target named is L-type calcium channel (Homo sapiens, UniProt O60840+Q01668+Q13698+Q13936). The data set is described as follows: Inhibition of L-type calcium channel (unknown origin) at 10 uM. A digest of the protocol: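 In vitro ion-channel inhibition measured at 10 µM against hERG, Na (4 Hz) and L-type Ca channels; read-out is percent inhibition.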
Data set [5] is described as follows: Volume of distribution at steady state in cynomolgus monkey at 1 mg/kg, iv. It is filed as ADME, organism-based, Macaca fascicularis. Conditions: in vivo, read-out: Vdss. In short, it runs like this: (§2)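 Full PK in rat, dog and cynomolgus monkey. Oral arm: phosphate prodrug at 10 mg/kg parent-equivalent in Methocel:Tween80:water (0.5:0.1:99.4). Intravenous arm: parent at 1 mg/kg in PEG400:DMAC:water (70:5:25). n = 3 per species; individual Tmax values reported for dog and monkey.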

Data set [6] is described as follows: Lipophilicity, log P of the compound at pH 7 by HPLC analysis. The following applies: buffer. It is filed as physicochemical. In short, it runs like this:
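LogP determined by HPLC at pH 7.0.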

A short description of data set [7]: Volume of distribution at steady state in dog at 1 mg/kg, iv. Conditions: in vivo, read-out: Vdss. It is filed as ADME, organism-based, Canis lupus familiaris. In short, it runs like this: as §2
The nature of data set [8]: Protein binding in rat plasma assessed as unbound fraction. It is filed as ADME, cell-free. In short, it runs like this:
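Plasma protein binding reported as % free drug in rat, DIO rat, dog, cynomolgus monkey, rabbit and human plasma.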

The subject of data set [9] is Rattus norvegicus. The experiment in a line: Antiobesity activity in pair-fed DIO Sprague-Dawley rat model assessed as reduction in body weight at 1 mg/kg, po qd for 28 days relative to vehicle control. The class given is functional. Details: scale not given: the % may be the effect or the level left. In short, it runs like this: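 Obese male SD rats on diet-induced obesity, 8/group, dosed orally once daily for 28 days with phosphate prodrug (0.03–3 mg/kg parent) in 14% propylene glycol/1% Tween/85% water; rimonabant 10 mg/kg control; pair-fed groups matched to 1 and 3 mg/kg intake; body weight and food measured daily, % change versus vehicle.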

Data set [10] relates to Rattus norvegicus. The experiment in a line: Toxicity in DIO Sprague-Dawley rat assessed as biliary lesion formation at 10 mg/kg, po qd for 4 days. It is filed as organism-based. The following applies: in vivo, 96 h.

Consider `COc1cc(-n2cnc3cc(-c4ccc(Cl)cc4)sc3c2=O)ccc1OCC1(O)CC(F)(F)C1`, for which, in [1], the AUC came out at 5.2 µM·h. In addition, the half-life in data set [2] was more than 24 h. In data set [3], this compound gave an INH of more than 40 µM. Also, the inhibition at 10 µM in data set [4] amounted to 15%. Further, the Vd was 5.4 L/kg in [5] and 7.2 L/kg in data set [7]. Further, the lipophilicity (logP) in data set [6] is reported as 4.8. Besides, in data set [8], the Fu is 0.2%. The Activity is recorded as 4.2% in data set [9] and “Non-Toxic” in data set [10].
